# Test results published in PubChem BioAssay AID540312 (Sanford-Burnham Center for Chemical Genomics, 2011).
# Calls of active or inactive are those of the source.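 The calls were made as follows: active = mean EC50 of 20 µM or lower; inactive = the rest.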
# Molecular target: CHO-CHOP luciferase reporter, UPR activation, luminescence
# Experiment: CHOP luciferase reporter activation – CHO-CHOP cells, luminescence, SAR follow-up (AID 540312)
# Outline: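 Schedule: 16–18 h cell rest, then 6 h compound treatment, 37 °C / System: CHO-CHOP cells with stably transfected luciferase reporter of PERK-eIF2a-CHOP pathway / Measured by: Steady-Glo luminescence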
row,SMILES,EC50
1,O=C(Nc1nc2ccc(F)cc2s1)c1ccccn1,12.6 µM
2,O=C(Nc1nc2c(F)cccc2s1)c1ccccn1,5.83 µM
3,CC1CN(S(=O)(=O)c2ccc(NC(=O)c3ccco3)cc2)CC(C)O1 (stereo unspecified),> 80 µM (inactive)
4,O=C(Nc1ccc(C(=O)N2CCOCC2)cc1)c1ccco1,> 80 µM (inactive)
5,O=C(Nc1nc2c(F)cc(F)cc2s1)c1ccccn1,7.22 µM
6,O=C(Nc1nc2ccccc2s1)c1ccccn1,> 80 µM (inactive)
7,O=C(Nc1nc2c(F)cc(F)cc2s1)c1ccncc1,> 80 µM (inactive)
8,Fc1cc(F)c2nc(NCc3ccccn3)sc2c1,> 80 µM (inactive)
9,Cc1cc(C)c2nc(NC(=O)c3ccccn3)sc2c1,7.56 µM
10,O=C(Nc1nc2ccccc2s1)c1ccncc1,> 80 µM (inactive)
11,O=C(Nc1nc2c(F)cc(F)cc2s1)c1ccccc1,> 80 µM (inactive)
12,O=C(Nc1nc2c(F)cc(F)cc2s1)c1cccnc1,> 80 µM (inactive)
13,O=C(Nc1nc2ccccc2s1)c1cccnc1,> 80 µM (inactive)
14,O=C(Nc1nc2c(Cl)cc(Cl)cc2s1)c1ccccn1,10.6 µM

# Now from value to compound:
row,EC50,SMILES
1,2.28 µM,O=C(Nc1ccc(S(=O)(=O)N2CCOCC2)cc1)c1ccc([N+](=O)[O-])o1
2,0.494 µM,CC1(C)CCN(S(=O)(=O)c2ccc(NC(=O)c3ccc([N+](=O)[O-])o3)cc2)CC1
3,13.5 µM,O=C(Nc1ccc(S(=O)(=O)N2CCOCC2)cc1)c1ccc([N+](=O)[O-])s1
4,1.75 µM,O=C(Nc1ccc(S(=O)(=O)N2CCCCC2)cc1)c1ccc([N+](=O)[O-])o1
5,> 80 µM (inactive),O=C(Nc1ccc(S(=O)(=O)N2CCOCC2)cc1)c1ccccc1
6,1.09 µM,O=C(Nc1ccc(S(=O)(=O)c2ccccc2)cc1)c1ccc([N+](=O)[O-])o1
7,> 80 µM (inactive),O=C(Nc1ccc(S(=O)(=O)N2CCOCC2)cc1)c1ccc([N+](=O)[O-])cc1
8,> 80 µM (inactive),O=C(Nc1ccc(S(=O)(=O)N2CCOCC2)cc1)c1cccs1
9,0.676 µM,O=C(Nc1ccc(S(=O)(=O)C2CCCCC2)cc1)c1ccc([N+](=O)[O-])o1
10,> 80 µM (inactive),O=C(Nc1ccc(S(=O)(=O)N2CCOCC2)cc1)c1ccco1
11,0.541 µM,CC1CCN(S(=O)(=O)c2ccc(NC(=O)c3ccc([N+](=O)[O-])o3)cc2)CC1
12,> 80 µM (inactive),O=C(Nc1ccc(S(=O)(=O)N2CCOCC2)cc1)c1ccc(Br)o1
13,0.742 µM,O=C(Nc1ccc(S(=O)(=O)N2CCCC2)cc1)c1ccc([N+](=O)[O-])o1
14,> 80 µM (inactive),Cc1ccc(C(=O)Nc2ccc(S(=O)(=O)N3CCOCC3)cc2)o1
15,> 80 µM (inactive),O=C(Nc1cccc(S(=O)(=O)N2CCOCC2)c1)c1ccco1
16,inactive,O=C(Nc1ccc(S(=O)(=O)N2CCNCC2)cc1)c1ccc([N+](=O)[O-])o1
17,2.02 µM,O=C(Nc1ccc(S(=O)(=O)N2CCC(O)CC2)cc1)c1ccc([N+](=O)[O-])o1
